Paper PMC6712212 (Drug Design, Development and Therapy, 2019)

System: NSCLC-H292 cells
Experiment: Flow cytometry cell cycle analysis
Format: cell-based, human
Summary of the method: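 Cells were grown in six-well plates and treated 48 hrs, then harvested and centrifuged 5 mins. They were resuspended in precooled PBS, centrifuged again, and fixed in 70% ethanol overnight at 4°C. After a PBS rinse, cells were stained with propidium iodide. Red fluorescence of 1×10^5 cells was measured by flow cytometry with 488 nm excitation.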

O[C@@H](CS)[C@@H](O)CS [DTT]
Cell cycle effect (in words): cells were blocked in G0/G1phase
